The target in experiment [1] is Potassium-transporting ATPase (Canis familiaris). Description: Inhibitory activity against dog gastric proton-pump enzyme H+/K+ ATPase.
Experiment [2] concerns Rattus norvegicus. The experiment can be described thus: Gastric antisecretory activity against gastric secretion in the pylorus-ligated rat at a dose of 60 mg/Kg. Format: functional, Stomach. The essentials:
(§1)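 Conscious rats, pylorus ligated under ether anesthesia; drug or vehicle injected into the duodenum. Killed 2 h after surgery. Stomach contents centrifuged, then titrated to pH 7.0 for acid output (uEq/h per 100 g body weight). Inhibition calculated versus vehicle-treated rats. Means ± SE of 5-10 animals; Student's t test, p < 0.05.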

The subject of experiment [3] is Potassium-transporting ATPase (Canis familiaris). The experiment can be described thus: Percent inhibition of gastric proton-pump enzyme H+/K+ ATPase was determined at 50 uM. As to conditions: Canis lupus familiaris, Stomach.
Experiment [4] has the same test system. Description: Percent inhibition of gastric proton-pump enzyme H+/K+ ATPase was determined at 10 uM. Conditions: Canis lupus familiaris, Stomach.
In experiment [5] the test system is Rattus norvegicus. Description: Gastric antisecretory activity against gastric secretion in the pylorus-ligated rat at a dose of 30 mg/Kg. Format: functional, Stomach. The essentials: as §1
The target of experiment [6] is Potassium-transporting ATPase (Canis familiaris). The experiment can be described thus: The compound was tested in vitro for inhibition of gastric proton-pump enzyme H+/K+ ATPase.
For experiment [7] the target is unchanged. The experiment can be described thus: Inhibitory activity of gastric proton-pump enzyme H+/K+ ATPase was determined at 50 uM.
The target in experiment [8] is Dog Kidney Na+, K+-ATPase (Canis lupus familiaris, UniProt P50997). The experiment can be described thus: Tested against canine renal Na+/K+ ATPase.
Experiment [9] concerns Rattus norvegicus. Description: Gastric antisecretory activity against gastric secretion in the pylorus-ligated rat at a dose of 26 mg/Kg. Format: functional, Stomach. In outline:
as §1

Experiment [10] relates to Rattus norvegicus. Description: Gastric antisecretory activity against gastric secretion in the pylorus-ligated rat at a dose of 60 mg/kg. The class given is functional, Stomach. In outline:
as §1

Experiment [11] is filed under the species Rattus norvegicus. Description: Antisecretory activity in a pylorus-ligated rat model.
In experiment [12] the test system is Rattus norvegicus. The experiment can be described thus: Gastric antisecretory activity against gastric secretion in the pylorus-ligated rat at a dose of 10 mg/Kg. Format: functional, Stomach. In outline: as §1
A further experiment deals with Canis familiaris. Description: Antisecretory activity in Heidenhain pouch dog model at 2 mg/kg, iv. Format: functional, organism-based. Set-up: dose 2 mg/kg. Conditions: Canis lupus familiaris. The essentials: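 Heidenhain pouch dogs on pentagastrin infusion; drug or vehicle given iv at 2 mg/kg, 90 min after the infusion started. Gastric juice collected at 30-min intervals, ten collections per dog. Acid titrated to pH 7.4 with 0.1 N NaOH. Effect = lowest acid output after drug versus mean output immediately before drug.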

For experiment [13], the system named is Rattus norvegicus. Description: Gastric antisecretory activity against gastric secretion in the pylorus-ligated rat at a dose of 33 mg/Kg. Format: functional, Stomach. In outline: as §1

Activity calls are given as the source filed them. No cut-off for these calls is given here. Bounds are passed on as bounds.

These results are taken from ChEMBL document CHEMBL1125091, “Antiulcer agents. 4-substituted 2-guanidinothiazoles: reversible, competitive, and selective inhibitors of gastric H+,K(+)-ATPase” (J Med Chem, 1990).

One may read the IC50 as the concentration needed to halve the response being measured. What is called inhibition is the drop in the measured response relative to a control, in per cent. As usually defined, the ED50 is the midpoint of the dose-response relation. Read a high ED50 as weaker potency.

Regarding `Cl.N=C(N)Nc1nc(-c2ccc(O)c(O)c2)cs1`, the IC50 in experiment [1] was determined as 1.5 µM. The Activity in the experiment with Rattus norvegicus [2] is reported as -149%. Besides, in experiment [3], the inhibition came out at 100%.
In the case of `Cl.N=C(N)Nc1nc(-c2c[nH]c3ccc(Br)cc23)cs1`, half-maximal inhibition in experiment [1] (IC50) was put at 0.96 µM. In the experiment with Rattus norvegicus [2], the Activity is -43%. The inhibition in experiment [4] stood at 90%.
Compound `Cl.N/C(=N\Cc1ccccc1)Nc1nc(-c2ccc(O)c(O)c2)cs1` displayed an IC50 in experiment [1] of 0.3 µM. Moreover, in experiment [3], the inhibition was 111%. Moreover, in the experiment with Rattus norvegicus [5], the Activity was found to be 2.5%.
With `Cl.N=C(N)Nc1nc(-c2c[nH]c3ccc(Cl)cc23)cs1`, the IC50 in [1] and in experiment [6] was 1.8 µM throughout. Further, in the experiment with Rattus norvegicus [2], the Activity worked out at 22%. Further, the inhibition in experiment [3] stood at 89%.
Turning to `Cc1[nH]c2ccccc2c1-c1nc(NC(=N)NCc2ccccc2)sc1C.Cl`, the Activity in the experiment on Rattus norvegicus [2] is listed as 69%; in the experiment with Rattus norvegicus [5] it was 47%. The compound further gave an IC50 in experiment [7] of 5.3 µM.
`CC(=O)Oc1ccc(-c2csc(NC(=N)NCc3ccccc3)n2)cc1OC(C)=O.Cl` came in with an IC50 in experiment [7] of more than 50 µM. For the same compound, in the experiment on Rattus norvegicus [5], the Activity is -1%.
`Cc1[nH]ccc1-c1nc(N=C(N)N)sc1C.Cl`: the IC50 in experiment [1] was determined as 1.3 µM; in experiment [6], 1 µM. In addition, the Activity with Rattus norvegicus [2] turned out to be 46%. For the same compound, in experiment [3], the inhibition stood at 102%.
`Cc1cccc2c(-c3csc(N=C(N)N)n3)c[nH]c12`: in experiment [1], half-maximal inhibition (IC50) was put at 7.6 µM. Moreover, the inhibition in [4] is 55%.
With `COc1ccc2[nH]cc(-c3csc(NC(=N)NCc4ccccc4)n3)c2c1.Cl`, it took 4.3 µM to reach half-maximal inhibition in experiment [1] (IC50). Besides, the Activity in the experiment with Rattus norvegicus [2] turned out to be 48%. Further, the inhibition in experiment [3] stood at 95%.
For `Cc1cc(-c2csc(N=C(N)N)n2)c[nH]1`, the IC50 in experiment [1] is 25 µM; in [8], more than 100 µM. Besides, the Activity with Rattus norvegicus [9] was 50%. In experiment [3], the inhibition was 70%.
For `Cc1ccc2c(-c3csc(N=C(N)N)n3)c[nH]c2c1.Cl`, the Activity with Rattus norvegicus [2] turned out to be 42%. The inhibition in experiment [3] amounted to 64%.
As for `Cc1cc(-c2nc(N=C(N)N)sc2C)c[nH]1`, the figures for the concentration for half-maximal inhibition (IC50) in [1] and in experiment [6] were 1.2 µM and 1 µM, respectively. Further, the Activity in the experiment on Rattus norvegicus [10] stood at 36%. In addition, the inhibition in [3] was 100%.
The compound `N=C(N)Nc1nc2c(s1)CCc1ccccc1-2` had an IC50 in experiment [7] of 21 µM.
With `CN/C(=N\CCSCc1nc[nH]c1C)NC#N` [CIMETIDINE], in the experiment filed under Rattus norvegicus [11], the ED50 amounted to 11 mg/kg.
Turning to `CC(=O)Oc1ccc(-c2csc(N=C(N)N)n2)cc1OC(C)=O.Cl`, in [7], 27 µM corresponded to half-maximal inhibition (IC50). In the experiment on Rattus norvegicus [5], the Activity was 15%.
In turn, `Cc1[nH]ccc1-c1csc(NC(=N)NCc2ccccc2)n1.O=C(O)/C=C\C(=O)O` came in with a 50% inhibitory concentration (IC50) in [1] of 6 µM. Moreover, in experiment [3], the inhibition stood at 93%. Further, in the experiment with Rattus norvegicus [5], the Activity was determined as 60%.
As for `Cl.N=C(NCc1ccccc1)Nc1nc(-c2c[nH]c3ccc(Br)cc23)cs1`, the IC50 in experiment [1] was found to be 0.7 µM. In addition, the Activity in the experiment on Rattus norvegicus [2] was determined as 52%. In [3], the inhibition was 105%.
Consider `Cc1[nH]c2ccccc2c1-c1nc(N=C(N)N)sc1C.Cl`, for which the Activity with Rattus norvegicus [2] is given as 78%; with Rattus norvegicus [12], 51%. Also, the concentration for half-maximal inhibition (IC50) in [7] stood at 6.2 µM. The outcome with Canis familiaris was inactive.
`Cc1sc(NC(=N)NCc2ccccc2)nc1-c1c[nH]c2ccc(Cl)cc12`: in the experiment on Rattus norvegicus [2], the Activity was -59%. For the same compound, the inhibition in experiment [3] was found to be 101%.
In [1], `Cc1ccc(-c2csc(N=C(N)N)n2)[nH]1.O=C(O)/C=C\C(=O)O` returned an IC50 of 45 µM. The Activity with Rattus norvegicus [13] was 50%. Moreover, the inhibition in experiment [3] stood at 76%.
In the case of `Br.COc1ccc(-c2csc(N=C(N)N)n2)cc1`, the figures for the Activity in the experiment with Rattus norvegicus [2], in the experiment with Rattus norvegicus [12] and in the experiment on Rattus norvegicus [5] were 87%, 27% and 26%, respectively.
